Laboratory results reported in ChEMBL document CHEMBL1240380, “Acinetobacter baumannii increases tolerance to antibiotics in response to monovalent cations” (Antimicrob Agents Chemother, 2010).
Activity calls are given as the source filed them.

Legend:
Acinetobacter baumannii [1] = test: Antibacterial activity against Acinetobacter baumannii isolate 2824 isolated from human urine; assay type: functional, organism-based
Acinetobacter baumannii [2] = test: Antibacterial activity against Acinetobacter baumannii ATCC 17978 assessed as bacterial growth at 0.09 mg/L in presence of 150 mM NaCl; assay type: functional, organism-based
Procedure, shortened: (§1)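 Overnight cultures were diluted 1:100 in NaCl-free MHB and grown to OD600 0.4. They were then diluted to 10^5 CFU/ml in MHB with or without 150 mM NaCl, plus or minus antibiotic. Growth was run in triplicate for 12 h at 37°C with shaking at 180 rpm, and OD600 was read every 2 h.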

Acinetobacter baumannii [3] = test: Antibacterial activity against Acinetobacter baumannii isolate 5191 isolated from human urine; assay type: functional, organism-based
Acinetobacter baumannii [4] = test: Antibacterial activity against Acinetobacter baumannii using MHB medium assessed as bacterial growth at 0.09 mg/L in presence of 150 mM of KCl; assay type: functional, organism-based
Procedure, shortened: as §1, with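 “Growth-curve challenge with 150 mM KCl in place of NaCl. Overnight” for “Overnight”, “KCl,” for “NaCl,”, “plus” for “plus or minus”, “Cultures ran” for “Growth was run”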

Acinetobacter baumannii [5] = test: Antibacterial activity against Acinetobacter baumannii isolate 4860 isolated from human urine; assay type: functional, organism-based
Acinetobacter baumannii [6] = test: Antibacterial activity against Acinetobacter baumannii isolate 2898 isolated from human ankle; assay type: functional, organism-based
Acinetobacter baumannii [7] = test: Antibacterial activity against Acinetobacter baumannii isolate 510 isolated from human sputum; assay type: functional, organism-based
Acinetobacter baumannii [8] = test: Antibacterial activity against Acinetobacter baumannii isolate 4860 using MHB medium with 150 mM NaCl assessed as bacterial growth at 0.75 mg/L after 12 hrs; assay type: functional, organism-based; procedure, shortened: as §1
Acinetobacter baumannii [9] = test: Antibacterial activity against Acinetobacter baumannii isolate 510 using MHB medium after 24 hrs; assay type: functional, organism-based
Procedure, shortened: (§2)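 MIC by CLSI broth microdilution in MHB, with the medium supplemented with 150 mM NaCl where indicated. The read-out was taken after 24 h of drug exposure.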

Acinetobacter baumannii [10] = test: Antibacterial activity against Acinetobacter baumannii isolate 4860 using MHB medium with 150 mM NaCl after 24 hrs; assay type: functional, organism-based; procedure, shortened: as §2
Acinetobacter baumannii [11] = test: Antibacterial activity against Acinetobacter baumannii ATCC 17978 using MHB medium with 150 mM NaCl assessed as bacterial growth at 0.75 mg/L after 12 hrs; assay type: functional, organism-based; procedure, shortened: as §1
Acinetobacter baumannii [12] = test: Antibacterial activity against Acinetobacter baumannii isolate 5191 using MHB medium with 150 mM NaCl assessed as bacterial growth at 0.75 mg/L after 12 hrs; assay type: functional, organism-based; procedure, shortened: as §1
Acinetobacter baumannii [13] = test: Antibacterial activity against Acinetobacter baumannii isolate 510 using MHB medium with 150 mM NaCl after 24 hrs; assay type: functional, organism-based; procedure, shortened: as §2
Acinetobacter baumannii [14] = test: Antibacterial activity against Acinetobacter baumannii isolate 5191 using MHB medium after 24 hrs; assay type: functional, organism-based; procedure, shortened: as §2
Acinetobacter baumannii [15] = test: Antibacterial activity against Acinetobacter baumannii isolate 2898 using MHB medium assessed as bacterial growth at 0.75 mg/L after 12 hrs; assay type: functional, organism-based; procedure, shortened: as §1
Acinetobacter baumannii [16] = test: Antibacterial activity against Acinetobacter baumannii isolate 2824 using MHB medium with 150 mM NaCl assessed as bacterial growth at 0.75 mg/L after 12 hrs; assay type: functional, organism-based; procedure, shortened: as §1
Acinetobacter baumannii [17] = test: Antibacterial activity against Acinetobacter baumannii ATCC 17978 using MHB medium assessed as bacterial growth at 0.75 mg/L after 12 hrs; assay type: functional, organism-based; procedure, shortened: as §1
Acinetobacter baumannii [18] = test: Antibacterial activity against Acinetobacter baumannii isolate 2898 using MHB medium with 150 mM NaCl after 24 hrs; assay type: functional, organism-based; procedure, shortened: as §2
Acinetobacter baumannii [19] = test: Antibacterial activity against Acinetobacter baumannii using MHB medium with NaCl in presence of efflux pump inhibitor PAbetaN; assay type: functional, organism-based
Procedure, shortened: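 Cells in MHB with or without 150 mM NaCl were pretreated with 60 mg/liter PAβN for 30 min at room temperature before antibiotic was added. Cultures at 10^5 CFU/ml were then grown in triplicate for 12 h at 37°C with shaking at 180 rpm, and OD600 was monitored every 2 h.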

Acinetobacter baumannii [20] = test: Antibacterial activity against Acinetobacter baumannii isolate 5191 using MHB medium with 150 mM NaCl after 24 hrs; assay type: functional, organism-based; procedure, shortened: as §2
Acinetobacter baumannii [21] = test: Antibacterial activity against Acinetobacter baumannii isolate 2824 using MHB medium after 24 hrs; assay type: functional, organism-based; procedure, shortened: as §2
Acinetobacter baumannii [22] = test: Antibacterial activity against Acinetobacter baumannii isolate 510 using MHB medium assessed as bacterial growth at 0.75 mg/L after 12 hrs; assay type: functional, organism-based; procedure, shortened: as §1
Acinetobacter baumannii [23] = test: Antibacterial activity against Acinetobacter baumannii isolate 510 using MHB medium with 150 mM NaCl assessed as bacterial growth at 0.75 mg/L after 12 hrs; assay type: functional, organism-based; procedure, shortened: as §1
Acinetobacter baumannii [24] = test: Antibacterial activity against Acinetobacter baumannii isolate 4860 using MHB medium after 24 hrs; assay type: functional, organism-based; procedure, shortened: as §2
Acinetobacter baumannii [25] = test: Antibacterial activity against Acinetobacter baumannii ATCC 17978 assessed as bacterial growth at 0.75 mg/L in presence of 150 mM NaCl; assay type: functional; procedure, shortened: as §1
Acinetobacter baumannii [26] = test: Antibacterial activity against Acinetobacter baumannii isolate 2824 using MHB medium assessed as bacterial growth at 0.75 mg/L after 12 hrs; assay type: functional, organism-based; procedure, shortened: as §1
Acinetobacter baumannii [27] = test: Antibacterial activity against Acinetobacter baumannii isolate 4860 using MHB medium assessed as bacterial growth at 0.75 mg/L after 12 hrs; assay type: functional, organism-based; procedure, shortened: as §1
Acinetobacter baumannii [28] = test: Antibacterial activity against Acinetobacter baumannii ATCC 17978 using MHB medium after 24 hrs; assay type: functional; procedure, shortened: as §2
Acinetobacter baumannii [29] = test: Antibacterial activity against Acinetobacter baumannii using MHB medium assessed as bacterial growth at 0.75 mg/L in presence of 150 mM of KCl; assay type: functional, organism-based
Procedure, shortened: as §1, with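 “Growth-curve challenge with 150 mM KCl in place of NaCl. Overnight” for “Overnight”, “KCl,” for “NaCl,”, “plus” for “plus or minus”, “Cultures ran” for “Growth was run”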

Acinetobacter baumannii [30] = test: Antibacterial activity against Acinetobacter baumannii isolate 2898 using MHB medium after 24 hrs; assay type: functional, organism-based; procedure, shortened: as §2
Acinetobacter baumannii [31] = test: Antibacterial activity against Acinetobacter baumannii isolate 2824 using MHB medium with 150 mM NaCl after 24 hrs; assay type: functional, organism-based; procedure, shortened: as §2
Acinetobacter baumannii [32] = test: Antibacterial activity against Acinetobacter baumannii using MHB medium with 150 mM assessed as bacterial growth at 1.5 mg/L after 12 hrs in presence of 30 mg/L efflux pump inhibitor PAbetaN; assay type: functional, organism-based
Acinetobacter baumannii [33] = test: Antibacterial activity against Acinetobacter baumannii isolate 2898 using MHB medium with 150 mM NaCl assessed as bacterial growth at 0.75 mg/L after 12 hrs; assay type: functional, organism-based; procedure, shortened: as §1
Acinetobacter baumannii [34] = test: Antibacterial activity against Acinetobacter baumannii ATCC 17978 using MHB medium with 150 mM NaCl after 24 hrs; assay type: functional; procedure, shortened: as §2
Acinetobacter baumannii [35] = test: Antibacterial activity against Acinetobacter baumannii isolate 5191 using MHB medium assessed as bacterial growth at 0.75 mg/L after 12 hrs; assay type: functional, organism-based; procedure, shortened: as §1
Acinetobacter baumannii [36] = test: Antibacterial activity against Acinetobacter baumannii using MHB medium assessed as bacterial growth at 1.5 mg/L after 12 hrs in presence of 30 mg/L efflux pump inhibitor PAbetaN; assay type: functional, organism-based
Acinetobacter baumannii [37] = test: Antibacterial activity against Acinetobacter baumannii ATCC 17978 assessed as bacterial growth at 0.0625 mg/L in presence of 150 mM NaCl; assay type: functional; procedure, shortened: as §1
Acinetobacter baumannii [38] = test: Antibacterial activity against Acinetobacter baumannii ATCC 17978 isolated from human CSF; assay type: functional, organism-based
Acinetobacter baumannii [39] = test: Antibacterial activity against Acinetobacter baumannii ATCC 17978 assessed as bacterial growth at 1.125 mg/L in presence of 150 mM NaCl; assay type: functional
Procedure, shortened: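 Strain grown overnight, diluted 1:100 in MHB without NaCl and grown to OD600 0.4. Then diluted to 10^5 CFU/ml in MHB supplemented with 150 mM NaCl, with or without gentamicin 1.125 mg/liter. Incubated 12 h at 37°C with shaking at 180 rpm, in triplicate. Growth followed by OD600 every 2 h.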

C[C@H]1COc2c(N3CCN(C)CC3)c(F)cc3c(=O)c(C(=O)O)cn1c23
inactive: Activity (Acinetobacter baumannii [1]) | Activity (Acinetobacter baumannii [2]) | Activity (Acinetobacter baumannii [3]) | Activity (Acinetobacter baumannii [4]) | Activity (Acinetobacter baumannii [5])

CO/N=C(\C(=O)N[C@@H]1C(=O)N2C(C(=O)O)=C(COC(C)=O)CS[C@H]12)c1csc(N)n1
inactive: Activity (Acinetobacter baumannii [6]) | Activity (Acinetobacter baumannii [7]) | Activity (Acinetobacter baumannii [1]) | Activity (Acinetobacter baumannii [3]) | Activity (Acinetobacter baumannii [5])

COLISTIN
0.75 µg/mL: MIC (Acinetobacter baumannii [9]) | MIC (Acinetobacter baumannii [14]) | MIC (Acinetobacter baumannii [21]) | MIC (Acinetobacter baumannii [28])
inactive: Activity (Acinetobacter baumannii [8]) | Activity (Acinetobacter baumannii [11]) | Activity (Acinetobacter baumannii [12]) | Activity (Acinetobacter baumannii [16]) | Activity (Acinetobacter baumannii [23]) | Activity (Acinetobacter baumannii [25]) | Activity (Acinetobacter baumannii [29]) | Activity (Acinetobacter baumannii [32]) | Activity (Acinetobacter baumannii [33]) | Activity (Acinetobacter baumannii [36])
active: Activity (Acinetobacter baumannii [15]) | Activity (Acinetobacter baumannii [17]) | Activity (Acinetobacter baumannii [22]) | Activity (Acinetobacter baumannii [26]) | Activity (Acinetobacter baumannii [27]) | Activity (Acinetobacter baumannii [35])
1.5 µg/mL: MIC (Acinetobacter baumannii [10]) | MIC (Acinetobacter baumannii [13]) | MIC (Acinetobacter baumannii [18]) | MIC (Acinetobacter baumannii [20]) | MIC (Acinetobacter baumannii [31]) | MIC (Acinetobacter baumannii [34])
1 µg/mL: MIC (Acinetobacter baumannii [30])
> 4 µg/mL: MIC (Acinetobacter baumannii [19])
2 µg/mL: MIC (Acinetobacter baumannii [24])

O=C(O)c1cn(C2CC2)c2cc(N3CCNCC3)c(F)cc2c1=O
inactive: Activity (Acinetobacter baumannii [6]) | Activity (Acinetobacter baumannii [7]) | Activity (Acinetobacter baumannii [1]) | Activity (Acinetobacter baumannii [3]) | Activity (Acinetobacter baumannii [5])

C[C@@H](O)[C@H]1C(=O)N2C(C(=O)O)=C(SCCNC=N)C[C@H]12
inactive: Activity (Acinetobacter baumannii [37])
active: Activity (Acinetobacter baumannii [6]) | Activity (Acinetobacter baumannii [7]) | Activity (Acinetobacter baumannii [1]) | Activity (Acinetobacter baumannii [38]) | Activity (Acinetobacter baumannii [3]) | Activity (Acinetobacter baumannii [5])

GENTAMICIN
inactive: Activity (Acinetobacter baumannii [6]) | Activity (Acinetobacter baumannii [7]) | Activity (Acinetobacter baumannii [1]) | Activity (Acinetobacter baumannii [3]) | Activity (Acinetobacter baumannii [39]) | Activity (Acinetobacter baumannii [5])
active: Activity (Acinetobacter baumannii [38])

CC(C)(O/N=C(\C(=O)N[C@@H]1C(=O)N2C(C(=O)[O-])=C(C[n+]3ccccc3)CS[C@H]12)c1csc(N)n1)C(=O)O
inactive: Activity (Acinetobacter baumannii [6]) | Activity (Acinetobacter baumannii [7]) | Activity (Acinetobacter baumannii [1]) | Activity (Acinetobacter baumannii [3]) | Activity (Acinetobacter baumannii [5])
